According to PMC5161541 (Nuclear medicine and biology, 2016):

How the values were obtained:
[1] = target: cannabinoid receptor type 2 (CB2); settings: cited from earlier work
σ1 receptors [2] = target: T1, σ1 receptors (Mus musculus, UniProt O55242); assay: "Hot" saturation binding in mouse brain membranes
Method in brief: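 "Hot" saturation: mouse brain membranes incubated with increasing radioligand concentrations until steady-state binding. Non-specific binding determined in parallel at each concentration with a competing non-radioactive ligand. Specific binding fitted by nonlinear regression to the one-site mass-action equation to give Kd and Bmax. Bound/Free expressed as (fmol/mg protein)/nM for the Scatchard plot. Single experiment.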

[3] = Lipophilicity, shake-flask n-octanol / buffer pH 7.4; format: physicochemical
Method in brief: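 Shake-flask method: radiolabeled test compound partitioned between equal volumes of n-octanol and aqueous buffer pH 7.4, each presaturated with the other. Vortexed, then centrifuged. Each layer sampled in duplicate or triplicate and counted. Counts normalized per g or per mL, and the concentration ratio converted to Log D7.4.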

σ1 receptors [4] = target: T1, σ1 receptors; assay: Calculated binding potential; settings: single trial, protein assumed 5% of brain tissue
Method in brief: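 The Scatchard Y-intercept, as Bound/Free in (fmol/mg protein)/nM from the in vitro mouse brain membrane saturation experiment, was converted to tissue-concentration units assuming protein is 5% of brain tissue. This gave binding potential for a single trial.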

σ1 receptors [5] = target: T1, σ1 receptors; assay: In vivo specific binding and blocking by pretreatment with σ receptor ligands
[6] = TCA protein precipitation assay of plasma protein binding; format: in vitro ADME, mouse; settings: for Protein Binding: mouse plasma, 37 °C, 30 min, TCA precipitation, n = 9
Method in brief: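 Radioiodinated test compound incubated in commercial mouse plasma at 37 °C for 30 min. Proteins then precipitated with cold 10% TCA / 5% HCl to measure protein-bound radioactivity.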

σ1 receptors [7] = target: T1, σ1 receptors; format: binding; settings: 0.16 nM radioligand, 37 °C
[8] = Temporal biodistribution after i.v. radioligand in CD-1 mice; format: in vivo, CD-1 mouse
Method in brief: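 Radioligand given i.v. to male CD-1 mice, with tissues sampled from 5 min to 24 h. Uptake expressed as %ID/g. Clearance half-lives from heart and lung obtained by monoexponential decay fitting.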

[9] = Radiometabolite analysis of tissue extracts and urine by HPLC; format: in vivo, CD-1 mouse; settings: for Radiometabolites Whole Brain, 60 min: mouse, in vivo
Method in brief: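 Organs from i.v.-dosed mice, given more radioactivity than in pharmacokinetic studies, counted and homogenized in methanol/acetonitrile/water containing DTG (100 μM). Homogenates centrifuged, with a radioactivity balance taken for extracts and pellets. Extracts diluted with water and filtered (0.45 μm) for radio-HPLC. Urine only diluted with mobile phase and filtered.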

[10] = 15 min, defined by BD1063 5 μmol / kg i.v.
[11] = listed as [^125I]-E-IA-BF-PIPZE

T1 sequence (O55242 whole entry): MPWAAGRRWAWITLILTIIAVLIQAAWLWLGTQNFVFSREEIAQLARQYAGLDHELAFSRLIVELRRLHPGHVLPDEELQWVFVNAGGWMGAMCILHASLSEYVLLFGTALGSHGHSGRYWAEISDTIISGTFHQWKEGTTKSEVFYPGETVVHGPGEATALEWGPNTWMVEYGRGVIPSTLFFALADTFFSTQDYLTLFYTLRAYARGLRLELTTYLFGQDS

For CCCCCCC(C)(C)c1ccc([C@@H]2C[C@H](O)CC[C@H]2CCCO)c(O)c1 [[^3H]-CP55940], the Kd [1] is listed as 1.5 nM.

For [125I]/C=C/CN1CCN(CCc2ccc3c(c2)CCO3)CC1 [[^125I]-E-IA-BF-PE-PIPZE, [^125I]-(E)-1-(2-(2,3-dihydrobenzofuran-5-yl)ethyl)-4-(iodoallyl)piperazine], the “Bound / Free Y-intercept” value (σ1 receptors [2]; (fmol / mg protein) / nM, single experiment) was 1942, the “fold higher affinity from rate constants compared to saturation binding” value (σ1 receptors [2]; Kd 0.042 nM vs […]) was 5.7 fold and the “fold higher σ1 receptor affinity than [125I]-E-IA-DM-PE-PIPZE” value (σ1 receptors [2]; measured Kd, mouse brain membranes) was 16 fold. The Bmax (σ1 receptors [2]; mouse brain membranes, 37 °C, 180 min, four trials, listed as [^125I]-E-IA-BF-PIPZE) was 472 ± 13 fmol / mg protein, the “fold higher lipophilicity than [125I]-E-IA-DM-PE-PIPZE” value [3] was 2.8 fold and the “Log D7.4” value ([3]; n-octanol / buffer pH 7.4, n = 5) was 2.69 ± 0.28. The “Binding Potential (BP)” value (σ1 receptors [4]) was 97, the “specific radioligand binding in brain” value (σ1 receptors [5]; [10]) was 75% and the “specific radioligand binding in heart” value (σ1 receptors [5]; [10]) was 87%. The “specific radioligand binding in lung” value (σ1 receptors [5]; [10]) was 87%, the “specific radioligand binding in muscle” value (σ1 receptors [5]; [10]) was 61% and the “radioactivity in the blood, controls” value (σ1 receptors [5]; 60 min, saline-treated control group) was 0.38 ± 0.09 %ID / g. For the same compound, the “Non-Specific binding Whole Brain, 30 min” value (σ1 receptors [5]; mouse, in vivo, 0.5 h) was 0.89 %ID /g, the “Specific binding Whole Brain, 30 min” value (σ1 receptors [5]; mouse, in vivo, 0.5 h) was 4.90 %ID /g and the “Non-Specific binding Whole Brain, 60 min” value (σ1 receptors [5]; mouse, in vivo, 1 h) was 0.60 %ID /g. For the same compound, the “Specific binding Whole Brain, 60 min” value (σ1 receptors [5]; mouse, in vivo, 1 h) was 5.38 %ID /g, the “Non-Specific binding Whole Brain, 240 min” value (σ1 receptors [5]; mouse, in vivo, 4 h) was 0.34 %ID /g and the “Specific binding Whole Brain, 240 min” value (σ1 receptors [5]; mouse, in vivo, 4 h) was 4.14 %ID /g. For the same compound, the “Specific / Non-Specific Whole Brain, 30 min” value (σ1 receptors [5]; ratio of %ID /g values) was 5.5, the “Specific / Non-Specific Whole Brain, 60 min” value (σ1 receptors [5]; ratio of %ID /g values) was 9.0 and the “Specific / Non-Specific Whole Brain, 240 min” value (σ1 receptors [5]; ratio of %ID /g values) was 12. For the same compound, the “Specific / Non-Specific Whole Brain, 240 min” value (σ1 receptors [5]; ratio of %ID /g values, listed as [^125I]-E-IA-BF-PIPZE) was 12.2, the “increase of protein binding with respect to [125I]-E-IA-DM-PE-PIPZE” value [6] was 50% and the “Protein Binding” value [6] was 71 ± 0.3%. The “Protein Binding” value [6, 11] was 71.2 ± 0.3%, the kobs (σ1 receptors [7]) was 0.016 ± 0.002 min⁻¹ and the “time to steady-state binding” value (σ1 receptors [7]) was about 180 min. The koff (σ1 receptors [7]; haloperidol-initiated dissociation) was 5.5e-05 ± 5e-06 s⁻¹, the blood level ([8]; 5 min) was 0.31 ± 0.03 %ID / g and the “radioactivity in the eye” value ([8]; 5 min) was 2.01 ± 0.13 %ID / g. For the same compound, the brain uptake ([8]; 5 min, i.v., mean ± SD) was 6.14 ± 0.94 %ID / g, the peak brain uptake ([8]; 15 min, i.v., mean ± SD) was 6.56 ± 1.23 %ID / g and the brain uptake ([8]; 4 h) was 4.48 ± 0.22 %ID / g. For the same compound, the blood level ([8]; 24 h) was 0.08 ± 0.01 %ID / g, the brain uptake ([8]; 24 h) was 0.76 ± 0.091 %ID / g and the “clearance t½ from lung” value ([8]; monoexponential decay, r^2 0.88) was 1.73 h. For the same compound, the “clearance t½ from heart” value ([8]; monoexponential decay, r^2 0.90) was 1.98 h, the “initial whole brain uptake” value ([8]; mouse, in vivo) was over 6 % injected dose / g and the “uptake in heart relative to brain, higher by” value ([8]; mouse, in vivo) was 50%. The “uptake in lung compared to brain” value ([8]; mouse, in vivo) was 5 fold, the “extractable radioactivity, liver” value ([9]; 60 min) was 80% and the “urinary radioactivity as polar metabolites” value ([9]; 60 min) was 99%. For the same compound, the “radioactivity in brain tissue from intact radioligand” value ([9]; 60 min, 100 μCi i.v.) was “About 99%”, the “Radiometabolites Whole Brain, 60 min” value [9] was 1% and the “Radiometabolites Whole Brain, 60 min” value [9, 11] was 1%.
